From PubChem BioAssay
In the library only some 4.6% were active in any assay of this set; here they are far more common.
Arr AP2 block: inhibitors of human beta-arrestin and AP2 interaction. FITC-arrestin peptide / GST-AP2 beads, flow cytometry; AP2 beta2 appendage carries R879A mutation. inhibition, % at 10 µM. 340,000 tested, 0.31% active;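 active = inhibition above a set limit, near 3 SD of compounds lacking own fluorescence, cut at about 54% in these data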;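 note: plate controls were DMSO wells for no effect and 5 µM unlabelled arrestin peptide for full effect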
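Material – AP2 appendage R879A on GSH beads · Buffer or medium – PBS with 0.05% Tween 20 and 0.1% BSA · Probe or stimulus – fluorescein-tagged arrestin peptide at 50 nM final · Incubation – compound with beads 12 min RT, then probe 1 h RT · Detection – high-throughput flow cytometry of beads, ex 488, em 535 nm · Evaluation – percent response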
NALP1 inh: blocks the NALP1 inflammasome reconstituted in yeast. S. cerevisiae NALP1/ASC/caspase-1 growth, X-gal OD620, 72 h. 280,000 tested, 0.61% active. inhibition, % at 10 µM; in the data active = inhibition mostly above about 24%, no sharp cut-off; inactive = mostly below about 32%
ALR inh: inhibitors of human sulfhydryl oxidase ALR; inhibition, % (concentration not given with the values); P55789; purified ALR, DTT oxidation, H2O2 HRP-luminol luminescence; 290,000 tested, 3.8% active;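 active = mean replicate inhibition above about 79%, with every replicate also reaching it, limit read from the data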
Target sequence (P55789 whole entry, looked up): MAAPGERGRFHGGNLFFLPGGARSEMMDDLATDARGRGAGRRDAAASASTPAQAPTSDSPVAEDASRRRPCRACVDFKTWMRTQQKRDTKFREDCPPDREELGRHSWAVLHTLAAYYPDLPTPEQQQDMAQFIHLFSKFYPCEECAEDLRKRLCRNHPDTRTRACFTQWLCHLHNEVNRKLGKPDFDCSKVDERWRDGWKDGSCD
DSG3 Ab inh: inhibitors of pemphigus antibody binding to human desmoglein-3. P32926. DSG3-coupled beads, scFv-anti-DSG3-GFP binding, flow cytometry; stronger effect = lower value. binding (percent of control), % at 10 µM. 310,000 tested, 0.48% active;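 active = binding more than 3 SD below its plate's average and above zero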;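 note: hits lower antibody fragment binding to DSG3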
NLRP3 yeast inh: NALP3 inhibition in yeast | 330,000 tested, 0.39% active | Yeast reconstituted NLRP3/ASC/caspase-1, beta-gal luminescence, 24 h | AID 2825 | inhibition, % at 10 µM;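 active = inhibition of 50% or more; inactive = inhibition below 50%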;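 note: plate controls were induced DMSO wells for no effect and uninduced yeast grown without galactose for full effect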
PolyA inh: inhibitors of polyadenylation in S. cerevisiae | S. cerevisiae SKY197-pL101 polyadenylation reporter, beta-gal luminescence; efflux-impaired pdr1/pdr3 knockout yeast; score 100 = 6 SD above DMSO | activity score, % at 12 µM | 300,000 tested, 0.02% active | AID 1875;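 active = lowest replicate activity score at least 50, where 100 means six control SD above control mean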;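 note: yeast exposed to compound for 9 h at 30 °C; higher score means more reporter readthrough which indicates perturbed polyadenylation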
* hit, by the source's call; ? = inconclusive; . = not tested or not shown; ! = not confirmed by another sample.

SMILES	Arr AP2 block	NALP1 inh	ALR inh	DSG3 Ab inh	NLRP3 yeast inh	PolyA inh
CCOc1ccc(NC(=O)CSc2nncc(=O)[nH]2)cc1	0	-5	99*	?	5	-2
Cc1oc(-c2cccc(Cl)c2)nc1CS(=O)(=O)CC(=O)NC1CC1	15	-12	90*	111	9	20
COc1cccc(OCc2cc(C(=O)N3CCNC(=O)C3Cc3ccccc3)no2)c1 (stereo unspecified)	-2	18	-8	102	8	-9
COc1ccc(CCNC(=O)CCCn2c(=S)[nH]c3ccsc3c2=O)cc1OC	.	.	.	105	.	.
C[C@H](CO)N1C[C@H](C)[C@@H](CN(C)Cc2ccccc2)OCc2cnnn2CCCC1=O	.	.	.	91*	.	.
Cc1ccccc1NC(=O)/C(=C/c1ccco1)c1ccccc1	-4	2	83*	120	12	-16
Cc1nn(CC(=O)Nc2ccc(S(N)(=O)=O)cc2)c(=O)c2ccccc12	16	22	-4	104	17	-5
CC(=O)NS(=O)(=O)c1ccc(N)cc1	-3	22	8	25*!	22	-5
COc1cc(/C=N/Nc2ncc(C(F)(F)F)cc2Cl)cc(OC)c1O	-1	23	99*	97	11	7
COc1ccc(/C=N\Nc2ccc([N+](=O)[O-])cc2[N+](=O)[O-])c(C(=O)O)c1OC	7	20	98*	95	12	-17
COc1ccc(-c2cc(C(=O)NN)[nH]n2)cc1OC	-12	15	98*	100	25	13
COc1cc(C(=O)Nc2ccccc2N2CCN(S(C)(=O)=O)CC2)cc(OC)c1OC	16	.	-17	.	8	-8
C[C@@H]1O[C@@H](O[C@@H]2[C@@H](O)[C@H](OCCc3ccc(O)c(O)c3)O[C@H](CO)[C@H]2OC(=O)/C=C/c2ccc(O)c(O)c2)[C@H](O)[C@H](O)[C@H]1O	22	.	98*	95	2	.
CC1(C)NC(=O)N(CCSc2ccc(Cl)cc2)C1=O	-8	30*	2	88	20	4
O=C(NC1CCCCC1)C(c1ccc(F)cc1)N(CCCN1CCOCC1)C(=O)c1ccc(CN2CCOCC2)o1 (stereo unspecified)	-7	29	-3	120	15	15
Cc1ccc2c(c1)N(CCC(=O)NC1CCCCC1C)C(=O)CO2 (stereo unspecified)	11	10	-23	.	-1	4
CCOC(=O)c1c(NC(=O)C2C3C=CC(C3)C2(C)C(=O)O)sc2c1CCCC2 (stereo unspecified)	-2	15	91*	81	3	-15
CCOc1cc(/C=N\NC(=O)CC(=O)NCCc2ccccc2)ccc1O	4	-8	99*	96	-19	-13
O=C1NCCCc2c1oc1ccc(O)cc21	-2	4	99*	105	0	-3
C[C@H](CO)N1C[C@H](C)[C@H](CN(C)S(C)(=O)=O)OCc2cnnn2CCCC1=O	.	.	.	98	.	.
CC1CCCCN1S(=O)(=O)c1ccc(S(=O)(=O)N2CCN(C)CC2)cc1 (stereo unspecified)	3	3	3	121	14	-10
O=C(O)CCCCCn1c(SCc2cc(=O)n3cc(Cl)ccc3n2)nc2ccsc2c1=O	1	16	1	99	-11	5
Cc1ccc(S(=O)(=O)n2cnc3ccccc32)cc1	30	14	-8	100	11	-7
COCCSc1ccccc1C(=O)N1CCN(c2ccccc2)CC1	32	-9	87*	99	7	-7
Cc1ccc(C(=O)OCc2nnc(-c3ccccc3)o2)s1	4	.	0	113	46	-10
SMILES	Arr AP2 block	NALP1 inh	ALR inh	DSG3 Ab inh	NLRP3 yeast inh	PolyA inh
CCOC(=O)/C=C/C(=O)OCC(=O)Nc1c(Cl)cccc1Cl	8	-4	15	100	6	-16
CC(=O)N[C@H]1[C@H](OC2CCCCC2)O[C@H](COC(C)=O)[C@@H](OC(C)=O)[C@@H]1OC(C)=O	0	1	-8	112	1	-4
O=C(CSc1nc2c(c(=O)n1-c1ccc(Br)cc1)SCC2)Nc1nccs1	4	15	99*	.	9	1
COc1ccc(C(=O)Nc2ccc(N3CCOCC3)cc2)cc1OC	32	21	-14	122	8	0
N#C/C(=C\c1cccc(OCC(=O)O)c1)c1nc2ccccc2[nH]1	-12	7	98*	117	17	13
Cc1oc(-c2cccs2)nc1CS(=O)CC(=O)NCc1ccc2c(c1)OCO2 (stereo unspecified)	3	.	28	96	-17	14
CCCn1c(N)c(N(CCOC)C(=O)CSc2c(Cl)cccc2Cl)c(=O)[nH]c1=O	3	.	2	.	12	.
Cc1nn(Cc2ccccc2)c2c1C(c1cccnc1)C(C#N)=C(N)O2 (stereo unspecified)	25	41*	95*	102	-3	2
Cc1ccccc1NC(=O)CSc1nn2c(=O)c(C)nnc2s1	-8	10	49	76	10	10
Cc1ccccc1-c1cc(C(=O)NCC2CC2)nn1CC1CC(c2cccc([N+](=O)[O-])c2)=NO1 (stereo unspecified)	-5	.	-4	98	14	.
Cc1ccc(CN2C(=O)S/C(=C\c3ccccc3OCC(=O)O)C2=O)cc1	-1	-12	97*	103	-1	-6
O=C(Cn1cnc([N+](=O)[O-])n1)c1ccc(O)c(O)c1	-23	5	94*	96	1	-6
COc1cc(C2=NOC(C(=O)Nc3ccc(C(C)=O)cc3)C2)cc(OC)c1OC (stereo unspecified)	10	0	-7	79*	-1	-6
CC1CCN(CCCNC(=O)COc2cc(=O)n(C)c3ccccc23)CC1	18	8	-10	102	6	18
COc1ccc([C@H]2C[C@H](n3cc(-c4ccc(F)cc4)nn3)[C@@H](O)CN2C(=O)C2CCCCC2)cc1	.	.	.	109	.	.
COC(=O)c1ccc(CN2CCc3ccccc32)cc1	30	-71	98*	109	35	11
CC(=O)n1cc([C@H]2C=C(C(N)=O)O[C@@H](OCc3ccc(CO)cc3)C2)c2ccccc21	1	.	-30	104	-11	10
O=C(c1ccc(F)cc1)N1CCCC(N2CCN(Cc3ccc4c(c3)OCO4)CC2)C1 (stereo unspecified)	8	16	-5	105	14	1
CC(C)c1cc(CN2C(C)COCC2C)cc(C(C)C)c1O (stereo unspecified)	-3	.	.	89	.	.
COc1ccc(NC(=O)c2ccc(-c3ccccc3)cc2)cc1S(=O)(=O)N1CCOCC1	35	-10	.	88*	-2	-12
CCOC(=O)C(=O)NNc1ccc(F)cc1	44	.	99*	105	29	-30
Cc1nnc(NC(=O)c2cccc(S(=O)(=O)N3CCCC3)c2)s1	-5	16	0	.	-2	-9
Cn1c(N)c(C(=O)CSc2ccccn2)c(=O)n(C)c1=O	-8	28	0	85	20	6
CCOC(=O)C1CCN(Cc2oc(CO)cc(=O)c2O)CC1	0	2	91*	102	7	10
CCOc1ccc(NC(=O)c2cccc(-n3cccc3)c2)cc1S(=O)(=O)N1CCOCC1	-7	.	.	73	17	.
